Key:
Design in all cases: dose 0.2 mg/kg, route intravenous
Rattus norvegicus [1] = assay: Tested for the tissue distribution of Br activity at 45 min in blood following intravenous injection in rat at the dose of 0.2 mg/kg; type: ADME, organism-based; settings: in vivo, 0.75 h
Method in brief: (§1)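 Male Sprague-Dawley rats (300-320 g, fed ad libitum) anesthetized with sodium pentobarbital 45 mg/kg, then given an iv bolus into the jugular vein of 19-22 µCi (0.2 mg/kg) [82Br]bromperidol in propylene glycol-ethanol-water (40:20:40), pH 4. Rats serially sacrificed by cardiac puncture. Organs counted 100 s at ~12 000 cpm with decay correction. Values are % dose/g, mean and SD of three.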

Rattus norvegicus [2] = assay: Tested for the tissue distribution of Br activity at 60 min in lung following intravenous injection in rat at the dose of 0.2 mg/kg; type: ADME, organism-based; settings: in vivo, 1 h; method in brief: as §1
Rattus norvegicus [3] = assay: Tested for the tissue distribution of Br activity at 15 min in blood following intravenous injection in rat at the dose of 0.2 mg/kg; type: ADME, organism-based; settings: in vivo, 0.25 h; method in brief: as §1
Rattus norvegicus [4] = assay: Tested for the tissue distribution of Br activity at 45 min in kidney following intravenous injection in rat at the dose of 0.2 mg/kg; type: ADME, organism-based; settings: in vivo, 0.75 h; method in brief: as §1
Rattus norvegicus [5] = assay: Tested for the tissue distribution of Br activity at 120 min in blood following intravenous injection in rat at the dose of 0.2 mg/kg; type: ADME, organism-based; settings: in vivo, 2 h; method in brief: as §1
Rattus norvegicus [6] = assay: Tested for the tissue distribution of Br activity at 15 min in lungs following intravenous injection in rat at the dose of 0.2 mg/kg; type: ADME, organism-based, Lung; settings: in vivo, 0.25 h; method in brief: as §1
Rattus norvegicus [7] = assay: Tested for the tissue distribution of Br activity at 45 min in lung following intravenous injection in rat at the dose of 0.2 mg/kg; type: ADME, organism-based; settings: in vivo, 0.75 h; method in brief: as §1
Rattus norvegicus [8] = assay: Tested for the tissue distribution of Br activity at 15 min in liver following intravenous injection in rat at the dose of 0.2 mg/kg; type: ADME, organism-based; settings: in vivo, 0.25 h; method in brief: as §1
Rattus norvegicus [9] = assay: Tested for the tissue distribution of Br activity at 30 min in kidney following intravenous injection in rat at the dose of 0.2 mg/kg; type: ADME, organism-based; settings: in vivo, 0.5 h; method in brief: as §1
Rattus norvegicus [10] = assay: Tested for the tissue distribution of Br activity at 60 min in liver following intravenous injection in rat at the dose of 0.2 mg/kg; type: ADME, organism-based; settings: in vivo, 1 h; method in brief: as §1
Rattus norvegicus [11] = assay: Tested for the tissue distribution of Br activity at 30 min in brain following intravenous injection in rat at the dose of 0.2 mg/kg; type: ADME, organism-based; settings: in vivo, 0.5 h; method in brief: as §1
Rattus norvegicus [12] = assay: Tested for the tissue distribution of Br activity at 45 min in liver following intravenous injection in rat at the dose of 0.2 mg/kg; type: ADME, organism-based; settings: in vivo, 0.75 h; method in brief: as §1
Rattus norvegicus [13] = assay: Tested for the tissue distribution of Br activity at 120 min in lung following intravenous injection in rat at the dose of 0.2 mg/kg; type: ADME, organism-based; settings: in vivo, 2 h; method in brief: as §1
Rattus norvegicus [14] = assay: Tested for the tissue distribution of Br activity at 15 min in kidney following intravenous injection in rat at the dose of 0.2 mg/kg; type: ADME, organism-based; settings: in vivo, 0.25 h; method in brief: as §1
Rattus norvegicus [15] = assay: Tested for the tissue distribution of Br activity at 60 min in blood following intravenous injection in rat at the dose of 0.2 mg/kg; type: ADME, organism-based; settings: in vivo, 1 h; method in brief: as §1
Rattus norvegicus [16] = assay: Tested for the tissue distribution of Br activity at 120 min in brain following intravenous injection in rat at the dose of 0.2 mg/kg; type: ADME, organism-based; settings: in vivo, 2 h; method in brief: as §1
Rattus norvegicus [17] = assay: Tested for the tissue distribution of Br activity at 120 min in liver following intravenous injection in rat at the dose of 0.2 mg/kg; type: ADME, organism-based; settings: in vivo, 2 h; method in brief: as §1
Rattus norvegicus [18] = assay: Tested for the tissue distribution of Br activity at 15 min in brain following intravenous injection in rat at the dose of 0.2 mg/kg; type: ADME, organism-based; settings: in vivo, 0.25 h; method in brief: as §1
Rattus norvegicus [19] = assay: Tested for the tissue distribution of Br activity at 30 min in lung following intravenous injection in rat at the dose of 0.2 mg/kg; type: ADME, organism-based; settings: in vivo, 0.5 h; method in brief: as §1
Rattus norvegicus [20] = assay: Tested for the tissue distribution of Br activity at 30 min in blood following intravenous injection in rat at the dose of 0.2 mg/kg; type: ADME, organism-based; settings: in vivo, 0.5 h; method in brief: as §1
Rattus norvegicus [21] = assay: Tested for the tissue distribution of Br activity at 60 min in brain following intravenous injection in rat at the dose of 0.2 mg/kg; type: ADME, organism-based; settings: in vivo, 1 h; method in brief: as §1
Rattus norvegicus [22] = assay: Tested for the tissue distribution of Br activity at 120 min in kidney following intravenous injection in rat at the dose of 0.2 mg/kg; type: ADME, organism-based; settings: in vivo, 2 h; method in brief: as §1
Rattus norvegicus [23] = assay: Tested for the tissue distribution of Br activity at 30 min in liver following intravenous injection in rat at the dose of 0.2 mg/kg; type: ADME, organism-based; settings: in vivo, 0.5 h; method in brief: as §1
Rattus norvegicus [24] = assay: Tested for the tissue distribution of Br activity at 60 min in kidney following intravenous injection in rat at the dose of 0.2 mg/kg; type: ADME, organism-based; settings: in vivo, 1 h; method in brief: as §1
Rattus norvegicus [25] = assay: Tested for the tissue distribution of Br activity at 45 min in brain following intravenous injection in rat at the dose of 0.2 mg/kg; type: ADME, organism-based; settings: in vivo, 0.75 h; method in brief: as §1

## O=C(CCCN1CCC(O)(c2ccc(Br)cc2)CC1)c1ccc(F)cc1 [BROMPERIDOL]
Rattus norvegicus [1]
  Dose/g: 0.14%
Rattus norvegicus [2]
  Dose/g: 2.25%
Rattus norvegicus [3]
  Dose/g: 0.15%
Rattus norvegicus [4]
  Dose/g: 1.03%
Rattus norvegicus [5]
  Dose/g: 0.12%
Rattus norvegicus [6]
  Dose/g: 5.07%
Rattus norvegicus [7]
  Dose/g: 2.75%
Rattus norvegicus [8]
  Dose/g: 1.53%
Rattus norvegicus [9]
  Dose/g: 1.2%
Rattus norvegicus [10]
  Dose/g: 1.58%
Rattus norvegicus [11]
  Dose/g: 0.41%
Rattus norvegicus [12]
  Dose/g: 1.7%
Rattus norvegicus [13]
  Dose/g: 1.23%
Rattus norvegicus [14]
  Dose/g: 1.63%
Rattus norvegicus [15]
  Dose/g: 0.14%
Rattus norvegicus [16]
  Dose/g: 0.2%
Rattus norvegicus [17]
  Dose/g: 1.44%
Rattus norvegicus [18]
  Dose/g: 0.58%
Rattus norvegicus [19]
  Dose/g: 3.17%
Rattus norvegicus [20]
  Dose/g: 0.14%
Rattus norvegicus [21]
  Dose/g: 0.32%
Rattus norvegicus [22]
  Dose/g: 0.61%
Rattus norvegicus [23]
  Dose/g: 1.66%
Rattus norvegicus [24]
  Dose/g: 0.93%
Rattus norvegicus [25]
  Dose/g: 0.41%

— ChEMBL document CHEMBL1121529, “Synthesis of [82Br]bromperidol and preliminary tissue distribution studies in the rat” (J Med Chem, 1980)
